Experimental data from different studies.
HDAC11: Histone deacetylase 11 (HDAC11, Homo sapiens, UniProt Q96DB2)
CYP1A2: Cytochrome P450 1A2 (CYP1A2, Homo sapiens, UniProt P05177)
ALDH2: Aldehyde dehydrogenase, mitochondrial (ALDH2, Homo sapiens, UniProt P05091)
CYP3A4: Cytochrome P450 3A4 (CYP3A4, Homo sapiens, UniProt P08684)
CHRM1: Muscarinic acetylcholine receptor M1 (CHRM1, Homo sapiens, UniProt P11229)

Cc1cc2c(C(N)=O)c(N)n(-c3c(C)ccc(O)c3C)c2nc1C  IC50 (RAF proto-oncogene serine/threonine-protein kinase (RAF1, Homo sapiens, UniProt P04049, Y340D/Y341D); enzyme activity, inhibitor, ADP detection): 0.0044 µM
COc1ccc(N(Cc2nc(-c3ccc(F)cc3)cs2)C(=O)CCCCCC(=O)NO)cc1  IC50 (HDAC11; enzyme activity, inhibitor): > 10 µM
CN(C)CCC=C1c2ccccc2CCc2ccccc21  IC50 (Short transient receptor potential channel 5 (Mus musculus, UniProt Q9QX29); ion current, inhibitor, patch clamp): 2.88 µM
Cc1ccc(OCC(=O)N[C@@H](Cc2c[nH]c3ccccc23)C(=O)OC(C)C)cc1  IC50 (CYP1A2; enzyme activity, inhibitor; human, liver microsomes; 30 min): > 50 µM
N=C(N)c1ccc2cc(OC(=O)c3ccc(N=C(N)N)cc3)ccc2c1  IC50 (Coagulation factor XII (F12, Homo sapiens, UniProt P00748); enzyme activity, inhibitor): 0.0326 µM
Cc1cccc2c1NC(=O)/C2=C/c1cc(Cl)c(O)c(Cl)c1  IC50 (ALDH2; enzyme activity, inhibitor, fluorescence): 12.7 µM
CN(C)C(=O)c1cc2cnc(Nc3ccc(-c4ccc5c(=O)cc(N6CCOCC6)oc5c4)cc3)nc2n1C1CCCC1  IC50 (CYP3A4; enzyme activity, inhibitor, fluorescence; pH 8): 56.1 µM
OCc1ccc(-c2nn(Cc3ccccc3)c3ccccc23)o1  IC50 (CYP1A2; enzyme activity, inhibitor; human, liver microsomes): 0.9 µM
O=C(CCNC(=O)CNC(=O)CC(c1ccccc1)(c1ccccc1)c1ccccc1)NC[C@H]1CCCN(Cc2ccc(F)cc2)C1  IC50 (CHRM1; ligand displacement, radioligand; cell membranes): 13.9 µM
Cn1ccc(-c2ccc(-c3cc(C(=O)O)cc4cc(-c5ccc(C(F)(F)F)cc5)ccc34)cc2)n1  IC50 (CYP3A4; enzyme activity, inhibitor): 10.8 µM
O=C(CCNC(=O)CNC(=O)CC(c1ccccc1)(c1ccccc1)c1ccccc1)NC[C@@H]1CCCN(Cc2ccc(F)nc2)C1  IC50 (CHRM1; ligand displacement, radioligand; cell membranes): > 30 µM
COc1ccc(N(Cc2csc(-c3ccc(C)cc3)n2)C(=O)CCCCCC(=O)NO)cc1  IC50 (HDAC11; enzyme activity, inhibitor): > 10 µM
CCCN(CCC)S(=O)(=O)c1ccc(C(=O)O)cc1  IC50 (Taste receptor type 2 member 14 (TAS2R14, Homo sapiens, UniProt Q9NYV8); inositol phosphate, antagonist, TR-FRET): 600 µM
C=CCn1c(=O)c2cnc(Nc3ccc(N4CCN(C)CC4)cc3)nc2n1-c1ccc2c(n1)[C@@](O)(CC)CC2  IC50 (CYP3A4; enzyme activity, inhibitor): 7 µM
O=C1Nc2ccccc2/C1=C\c1cc(F)c(O)c(F)c1  IC50 (ALDH2; enzyme activity, inhibitor, fluorescence): 0.9 µM
CCc1oc2cc(F)c(F)cc2c1C(=O)c1cc(Br)c(O)c(Br)c1  IC50 (Solute carrier organic anion transporter family member 1B1 (SLCO1B1, Homo sapiens, UniProt Q9Y6L6); transporter uptake, inhibitor, radiometric; oocytes): 7.34 µM
O=C1Nc2ccccc2C12CC2c1cc(Cl)c(O)c(Cl)c1 (stereo not drawn)  IC50 (ALDH2; enzyme activity, inhibitor, fluorescence): > 50 µM
CCc1cnn2c(NCc3ccc[n+]([O-])c3)cc(N3CCCC[C@H]3CCO)nc12  IC50 (Tyrosine-protein kinase JAK1 (JAK1, Homo sapiens, UniProt P23458); enzyme activity, inhibitor, ELISA): 0.062 µM
